Reference: ChEMBL document CHEMBL1148383, “Semisynthetic macrolide antibacterials derived from tylosin. Synthesis and structure-activity relationships of novel desmycosin analogues” (J Med Chem, 2004)
≈ marks a conversion by molar mass, not a printed value.

Columns and labels:
Enterococcus faecalis = assay: Antibacterial activity against Enterococcus faecalis ATCC 29212; assay type: functional
In short: (§1)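 MICs were determined by broth microdilution following NCCLS guidelines. The test panel includes erythromycin-susceptible strains and erythromycin-resistant strains with constitutive or inducible MLSB phenotypes or with efflux resistance.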

Haemophilus influenzae = assay: Antibacterial activity against Haemophilus influenzae ATCC 49247; assay type: functional; in short: as §1
Escherichia coli = assay: Antibacterial activity against Escherichia coli ATCC […]; assay type: functional; in short: as §1
Streptococcus pyogenes [1] = assay: Antibacterial activity against Streptococcus pyogenes PSCB-0545; assay type: functional; in short: as §1
Staphylococcus aureus [2] = assay: Antibacterial activity against Staphylococcus aureus PSCB-0538; assay type: functional; in short: as §1
Streptococcus pneumoniae = assay: Antibacterial activity against Streptococcus pneumoniae PSCB-0541; assay type: functional; in short: as §1
Staphylococcus aureus [3] = assay: Antibacterial activity against Staphylococcus aureus PSCB-0331; assay type: functional; in short: as §1
Staphylococcus aureus [4] = assay: Antibacterial activity against Staphylococcus aureus PSCB-0330; assay type: functional; in short: as §1
Streptococcus pyogenes [5] = assay: Antibacterial activity against Streptococcus pyogenes PSCB-0543; assay type: functional; in short: as §1
Staphylococcus aureus [6] = assay: Antibacterial activity against Staphylococcus aureus ATCC 13709; assay type: functional; in short: as §1
[7] = Cmax in lungs of mice at the oral dose of 50 mg/kg; assay type: ADME, organism-based, Lung; parameters: dose 50 mg/kg, route oral; settings: mouse
[8] = Tmax in lungs of mice at the oral dose of 50 mg/kg; assay type: ADME, organism-based, Lung; parameters: dose 50 mg/kg, route oral; settings: mouse
[9] = Tmax in kidney of mice at the oral dose of 50 mg/kg; assay type: ADME, organism-based; parameters: dose 50 mg/kg, route oral; settings: mouse
[10] = Tmax in brain of mice at the oral dose of 50 mg/kg; assay type: ADME, organism-based; parameters: dose 50 mg/kg, route oral; settings: mouse
Mus musculus [11] = assay: T2 in liver of mice at the oral dose of 50 mg/kg; assay type: ADME, organism-based; parameters: dose 50 mg/kg, route oral; settings: in vivo
Mus musculus [12] = assay: T2 in lungs of mice at the oral dose of 50 mg/kg; assay type: ADME, organism-based, Lung; parameters: dose 50 mg/kg, route oral; settings: in vivo
Mus musculus [13] = assay: C2 in liver of mice at the oral dose of 50 mg/kg; assay type: ADME, organism-based; parameters: dose 50 mg/kg, route oral; settings: in vivo
Mus musculus [14] = assay: C2 in lungs of mice at the oral dose of 50 mg/kg; assay type: ADME, organism-based, Lung; parameters: dose 50 mg/kg, route oral; settings: in vivo
[15] = Cmax in spleen of mice at the oral dose of 50 mg/kg; assay type: ADME, organism-based; parameters: dose 50 mg/kg, route oral; settings: mouse
[16] = Cmax in kidney of mice at the oral dose of 50 mg/kg; assay type: ADME, organism-based; parameters: dose 50 mg/kg, route oral; settings: mouse
Mus musculus [17] = assay: T2 in spleen of mice at the oral dose of 50 mg/kg; assay type: ADME, organism-based; parameters: dose 50 mg/kg, route oral; settings: in vivo
Mus musculus [18] = assay: C2 in kidney of mice at the oral dose of 50 mg/kg; assay type: ADME, organism-based; parameters: dose 50 mg/kg, route oral; settings: in vivo
[19] = Cmax in liver of mice at the oral dose of 50 mg/kg; assay type: ADME, organism-based; parameters: dose 50 mg/kg, route oral; settings: mouse
Mus musculus [20] = assay: T2 in kidney of mice at the oral dose of 50 mg/kg; assay type: ADME, organism-based; parameters: dose 50 mg/kg, route oral; settings: in vivo
Mus musculus [21] = assay: C2 in spleen of mice at the oral dose of 50 mg/kg; assay type: ADME, organism-based; parameters: dose 50 mg/kg, route oral; settings: in vivo
[22] = Tmax in liver of mice at the oral dose of 50 mg/kg; assay type: ADME, organism-based; parameters: dose 50 mg/kg, route oral; settings: mouse
[23] = Tmax in spleen of mice at the oral dose of 50 mg/kg; assay type: ADME, organism-based; parameters: dose 50 mg/kg, route oral; settings: mouse

Row | Structure (SMILES) | MIC (Enterococcus faecalis) | MIC (Haemophilus influenzae) | MIC (Escherichia coli) | MIC (Streptococcus pyogenes [1]) | MIC (Staphylococcus aureus [2]) | MIC (Streptococcus pneumoniae) | MIC (Staphylococcus aureus [3]) | MIC (Staphylococcus aureus [4]) | MIC (Streptococcus pyogenes [5]) | MIC (Staphylococcus aureus [6]) | other results
1 | CC[C@H]1OC(=O)/C=C\[C@H](C)[C@@H](OC2OC(C)C(O)C(N(C)C)C2O)[C@@H](CC=O)C[C@@H](C)C(=O)/C=C/C(C)=C/[C@@H]1COC1OC(C)C(O)C(OC)C1OC (some centres not stated) | 8 µg/mL (≈ 10.6 µM) | 4 µg/mL (≈ 5.31 µM) | > 128 µg/mL | 1 µg/mL (≈ 1.33 µM) | 4 µg/mL (≈ 5.31 µM) | 2 µg/mL (≈ 2.65 µM) | 1 µg/mL (≈ 1.33 µM) | > 128 µg/mL | 2 µg/mL (≈ 2.65 µM) | 0.5 µg/mL (≈ 0.663 µM) | –
2 | CC[C@H]1OC(=O)CC(=O)[C@H](C)[C@@H](O[C@@H]2O[C@@H](C)[C@@H](O)[C@@H](N(C)C)[C@H]2O)[C@H]2C[C@H](O)[C@@](C)(C2)C(=O)/C=C/C(C)=C/[C@@H]1CO[C@@H]1O[C@@H](C)[C@@H](O)[C@@H](OC)[C@@H]1OC | 8 µg/mL (≈ 10.4 µM) | 128 µg/mL (≈ 166 µM) | > 128 µg/mL | 16 µg/mL (≈ 20.8 µM) | 8 µg/mL (≈ 10.4 µM) | 4 µg/mL (≈ 5.2 µM) | 32 µg/mL (≈ 41.6 µM) | > 128 µg/mL | 64 µg/mL (≈ 83.1 µM) | 8 µg/mL (≈ 10.4 µM) | –
3 | CC[C@H]1O/C(O)=C/C(=O)[C@H](C)[C@@H](OC2OC(C)C(O)C(N(C)C)C2O)[C@@H](C/C=C/C(=O)OC)C[C@@H](C)C(=O)/C=C/C(C)=C/[C@@H]1COC1OC(C)C(O)C(OC)C1OC (some centres not stated) | 4 µg/mL (≈ 4.84 µM) | 128 µg/mL (≈ 155 µM) | > 128 µg/mL | 4 µg/mL (≈ 4.84 µM) | 2 µg/mL (≈ 2.42 µM) | 32 µg/mL (≈ 38.7 µM) | 2 µg/mL (≈ 2.42 µM) | > 128 µg/mL | 4 µg/mL (≈ 4.84 µM) | 2 µg/mL (≈ 2.42 µM) | –
4 | CCOC(=O)/C=C/C[C@H]1C[C@@H](C)C(=O)/C=C/C(C)=C/[C@H](COC2OC(C)C(O)C(OC)C2OC)[C@@H](CC)OC(=O)C[C@@H](NN(C(=O)OCC)C(=O)OCC)[C@H](C)[C@H]1OC1OC(C)C(O)C(N(C)C)C1O (some centres not stated) | 64 µg/mL (≈ 64 µM) | 128 µg/mL (≈ 128 µM) | 128 µg/mL (≈ 128 µM) | 16 µg/mL (≈ 16 µM) | 64 µg/mL (≈ 64 µM) | 32 µg/mL (≈ 32 µM) | 32 µg/mL (≈ 32 µM) | 128 µg/mL (≈ 128 µM) | 32 µg/mL (≈ 32 µM) | 4 µg/mL (≈ 4 µM) | –
5 | CC[C@H]1OC(=O)C[C@@H](O)[C@H](C)[C@@H](OC2OC(C)C(O)C(N(C)C)C2O)[C@@H](C/C=C/C(C)=O)C[C@@H](C)C(=O)/C=C/C(C)=C/[C@@H]1COC1OC(C)C(O)C(OC)C1OC (some centres not stated) | 1 µg/mL (≈ 1.23 µM) | 4 µg/mL (≈ 4.93 µM) | 128 µg/mL (≈ 158 µM) | 0.5 µg/mL (≈ 0.616 µM) | 0.25 µg/mL (≈ 0.308 µM) | 2 µg/mL (≈ 2.46 µM) | 0.5 µg/mL (≈ 0.616 µM) | 128 µg/mL (≈ 158 µM) | 0.5 µg/mL (≈ 0.616 µM) | 0.25 µg/mL (≈ 0.308 µM) | Cmax [7]: 10400 ng/g; Tmax [8]: 2 h; Tmax [9]: 2 h; Tmax [10]: 0 h; T2 (Mus musculus [11]): 4 h; T2 (Mus musculus [12]): 0.5 h; C2 (Mus musculus [13]): 24.43 µg/g; C2 (Mus musculus [14]): 10.24 µg/g; Cmax [15]: 7970 ng/g; Cmax [16]: 14300 ng/g; T2 (Mus musculus [17]): 2 h; C2 (Mus musculus [18]): 4.58 µg/g; Cmax [19]: 33300 ng/g; T2 (Mus musculus [20]): 4 h; C2 (Mus musculus [21]): 7 µg/g; Tmax [22]: 2 h; Tmax [23]: 0.5 h
6 | CCOC(=O)/C=C/C[C@H]1C[C@@H](C)C(=O)/C=C/C(C)=C/[C@H](COC2OC(C)C(O)C(OC)C2OC)[C@@H](CC)OC(=O)C[C@@H](OC(=O)Cc2ccc([N+](=O)[O-])cc2)[C@H](C)[C@H]1OC1OC(C)C(O)C(N(C)C)C1O (some centres not stated) | 2 µg/mL (≈ 1.99 µM) | 8 µg/mL (≈ 7.96 µM) | > 128 µg/mL | 0.5 µg/mL (≈ 0.497 µM) | 0.25 µg/mL (≈ 0.249 µM) | 4 µg/mL (≈ 3.98 µM) | 0.5 µg/mL (≈ 0.497 µM) | > 128 µg/mL | 2 µg/mL (≈ 1.99 µM) | < 0.25 µg/mL | –
7 | CC[C@H]1OC(=O)C[C@@H](O)[C@H](C)[C@@H](O[C@@H]2O[C@H](C)[C@@H](O)[C@@H](N(C)C)[C@H]2O)[C@@H](CC=O)C[C@@H](C)C(=O)/C=C/C(C)=C/[C@@H]1CO[C@@H]1O[C@H](C)[C@@H](O)[C@@H](OC)[C@H]1OC | 1 µg/mL (≈ 1.3 µM) | 4 µg/mL (≈ 5.18 µM) | 128 µg/mL (≈ 166 µM) | 0.5 µg/mL (≈ 0.648 µM) | 1 µg/mL (≈ 1.3 µM) | 1 µg/mL (≈ 1.3 µM) | 1 µg/mL (≈ 1.3 µM) | > 128 µg/mL | 1 µg/mL (≈ 1.3 µM) | 1 µg/mL (≈ 1.3 µM) | –
8 | CC[C@H]1OC(=O)C[C@@H](O)[C@H](C)[C@@H](OC2OC(C)C(O)C(N(C)C)C2O)[C@@H](C/C=C/C(=O)O)C[C@@H](C)C(=O)/C=C/C(C)=C/[C@@H]1COC1OC(C)C(O)C(OC)C1OC (some centres not stated) | > 128 µg/mL | 128 µg/mL (≈ 157 µM) | > 128 µg/mL | 128 µg/mL (≈ 157 µM) | > 128 µg/mL | > 128 µg/mL | > 128 µg/mL | > 128 µg/mL | > 128 µg/mL | > 128 µg/mL | –
9 | CC[C@H]1O/C(O)=C/C(=O)[C@H](C)[C@@H](OC2OC(C)C(O)C(N(C)C)C2O)[C@@H](CC=O)C[C@@H](C)C(=O)CCC(C)C[C@@H]1COC1OC(C)C(O)C(OC)C1OC (some centres not stated) | > 128 µg/mL | > 128 µg/mL | > 128 µg/mL | 1 µg/mL (≈ 1.29 µM) | 16 µg/mL (≈ 20.7 µM) | 64 µg/mL (≈ 82.7 µM) | 8 µg/mL (≈ 10.3 µM) | > 128 µg/mL | 8 µg/mL (≈ 10.3 µM) | 8 µg/mL (≈ 10.3 µM) | –
10 | CC[C@H]1OC(=O)C[C@@H](O)[C@H](C)[C@@H](O[C@@H]2O[C@H](C)[C@@H](O[C@H]3C[C@@](C)(O)[C@@H](O)[C@H](C)O3)[C@H](N(C)C)[C@H]2O)[C@@H](CC=O)C[C@@H](C)C(=O)/C=C/C(C)=C/[C@@H]1CO[C@@H]1O[C@H](C)[C@@H](O)[C@@H](OC)[C@H]1OC [TYLOSIN] | 1 µg/mL (≈ 1.09 µM) | 8 µg/mL (≈ 8.73 µM) | 64 µg/mL (≈ 69.9 µM) | 0.5 µg/mL (≈ 0.546 µM) | 0.5 µg/mL (≈ 0.546 µM) | 0.5 µg/mL (≈ 0.546 µM) | 1 µg/mL (≈ 1.09 µM) | > 128 µg/mL | 1 µg/mL (≈ 1.09 µM) | 1 µg/mL (≈ 1.09 µM) | –
11 | CC[C@H]1OC(=O)CC(=O)[C@H](C)[C@@H](O[C@@H]2O[C@@H](C)[C@@H](O)[C@@H](N(C)C)[C@H]2O)[C@H]2C[C@@H](O)[C@](C)(C2)C(=O)/C=C/C(C)=C/[C@@H]1CO[C@@H]1O[C@@H](C)[C@@H](O)[C@@H](OC)[C@@H]1OC | 4 µg/mL (≈ 5.2 µM) | 128 µg/mL (≈ 166 µM) | > 128 µg/mL | 16 µg/mL (≈ 20.8 µM) | 4 µg/mL (≈ 5.2 µM) | 8 µg/mL (≈ 10.4 µM) | 32 µg/mL (≈ 41.6 µM) | > 128 µg/mL | 64 µg/mL (≈ 83.1 µM) | 8 µg/mL (≈ 10.4 µM) | –
